Laboratory results taken from publication PMC4420653 (Biochemical pharmacology, 2015).
“And” between values parts separate entries of the source, which are not always exact repeats. Identical values can stand only once. “Also recorded” adds a separate entry of the source. Like-named read-outs stand apart in the source and are kept apart here.

What was measured:
[1] = tested on: atRA formation in mouse testis S10 fractions; assay: Inhibition of atRA formation by WIN 18,446 in testis S10 fractions; format: biochemical
[2] = tested on: atRA formation in mouse liver S10 fractions; assay: Inhibition of atRA formation by WIN 18,446 in liver S10 fractions; format: biochemical; settings: read-out: IC50 for inhibition of atRA formation; pooled liver S10, 100 nM at-retinal, 2 mM NAD+
[3] = tested on: atRA formation in mouse liver S10 protein; assay: Time dependent inhibition of atRA formation in liver S10 protein; format: biochemical; settings: pooled liver S10 protein, 1 µM WIN 18,446 preincubation
[4] = tested on: atRA formation in mouse liver S10 protein; format: biochemical
[5] = WIN 18,446 pharmacokinetics in mice; format: in vivo, mouse
[6] = tested on: atRA formation in testes S10 fractions; assay: atRA formation velocity in testes S10 fractions from WIN 18,446 treated mice; format: in vivo, mouse
[7] = tested on: ALDH1A1 and ALDH1A2 protein expression; assay: ALDH1A1 and ALDH1A2 protein expression in liver and testis of treated mice; format: in vivo, mouse; settings: 8 days of treatment
Summary of the method: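 Test compound was given orally at 125 mg/kg every 24 h for 8 days (n=3), alongside a single-dose group (n=3) and vehicle controls dosed with 1% gum tragacanth (n=8). S10 fractions (microsomes plus cytosol) were made from each mouse's testes (17–45 mg) and liver (114–309 mg), protein was measured by BCA, and ALDH1A1 and ALDH1A2 were quantified by LC-MS/MS. Mean ± SD.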

[8] = tested on: liver atRA concentrations; assay: Liver atRA concentrations after WIN 18,446 administration; format: in vivo, mouse
[9] = tested on: testis atRA concentrations; assay: Testis atRA concentrations after WIN 18,446 administration; format: in vivo, mouse; settings: for testis atRA concentration: single dose
[10] = tested on: serum atRA concentrations; assay: Serum atRA concentrations after WIN 18,446 administration; format: in vivo, mouse
[11] = biological target: T1, ALDH1A2 (Mus musculus, UniProt Q62148); settings: mouse testes S10 fractions
T1 sequence (Q62148 1-518): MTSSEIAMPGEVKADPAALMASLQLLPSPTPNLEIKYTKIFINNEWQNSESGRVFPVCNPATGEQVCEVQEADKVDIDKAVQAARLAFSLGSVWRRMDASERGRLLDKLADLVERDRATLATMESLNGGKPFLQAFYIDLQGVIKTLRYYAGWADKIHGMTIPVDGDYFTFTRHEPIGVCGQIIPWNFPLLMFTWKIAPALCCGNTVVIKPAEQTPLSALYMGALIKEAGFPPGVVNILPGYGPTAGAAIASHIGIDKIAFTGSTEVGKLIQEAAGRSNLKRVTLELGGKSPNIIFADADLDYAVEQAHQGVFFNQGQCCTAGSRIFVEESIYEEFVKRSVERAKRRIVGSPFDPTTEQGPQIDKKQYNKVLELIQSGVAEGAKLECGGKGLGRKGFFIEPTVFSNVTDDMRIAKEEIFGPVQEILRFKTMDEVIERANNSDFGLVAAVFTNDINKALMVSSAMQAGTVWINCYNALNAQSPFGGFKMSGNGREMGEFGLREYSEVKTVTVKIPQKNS

[12] = 500 nM, ultracentrifugation
[13] = tested on: atRA formation in human testis; settings: human testicular tissue; cited from earlier work
[14] = tested on: ALDH1A1; settings: read-out: Km of atRA formation; recombinant ALDH1A1; cited from earlier work
[15] = Tissue half-life of atRA from concentration-time curves after WIN 18,446; format: in vivo; settings: C57BL/6-129, mouse, po, 125 mg/kg
[16] = biological target: AOX; settings: cited from earlier work
[17] = tested on: atRA formation in the mouse liver; settings: cited from earlier work
[18] = eight daily doses 125 mg/kg po, mice
[19] = 125 mg/kg once a day for 8 days

Structure (SMILES): O=C(NCCCCCCCCNC(=O)C(Cl)Cl)C(Cl)Cl [WIN 18,446]
- IC50 ([1]; read-out: IC50 for inhibition of atRA formation, pooled testis S10, 100 nM at-retinal, 2 mM NAD+): 59 ± 1 nM
- maximum inhibition of atRA formation ([1]; testis S10 fractions): > 95%
- IC50 [2]: 92 ± 2 nM
- time dependent inhibition of atRA formation [3]: not liver S10 protein; also recorded: not in the liver
- inhibition of atRA formation ([4]; WIN 18,446 5000 nM alone, 1000 nM at-retinal, Figure 2D): 60 ± 2%
- average concentration over the 24 hour dosing interval ([5]; day 8 of dosing 125 mg/kg po): 3.5 µM
- AUC0–24 [5, 18]: 87.6 µM·h
- Cmax [5, 18]: 8.5 µM
- increase in Cmax versus single dose ([5]; eight daily doses vs single dose): 7 fold
- AUC0-∞ ([5]; single dose 125 mg/kg po, mice): 2.5 µM·h
- Cmax ([5]; single dose 125 mg/kg po, mice): 1.3 µM
- average concentration over a 24 hour interval ([5]; single dose 125 mg/kg po, mice): 0.1 µM
- time to reach Cmax ([5]; single dose 125 mg/kg po, mice): ≤ 30 min
- two compartment model parameter A ([5]; single dose, fit of equation 4): -6.6 µM
- two compartment model parameter B ([5]; single dose, fit of equation 4): 6.2 µM
- two compartment model parameter C ([5]; single dose, fit of equation 4): 0.4 µM
- two compartment model parameter α ([5]; single dose, fit of equation 4): 1.3e+06 h⁻¹
- two compartment model parameter β ([5]; single dose, fit of equation 4): 3.7 h⁻¹
- two compartment model parameter γ ([5]; single dose, fit of equation 4): 0.2 hr-^1
- decrease in atRA formation in testes S10 ([6]; at the time of the 8th dose (24 hours after 7th dose)): 79 ± 5%
- decrease in atRA formation in testes S10 ([6]; testes collected 24 hours after single dose 125 mg/kg, 125 mg/kg): 55 ± 2% and 55%
- change in ALDH1A1 or ALDH1A2 expression in liver or testis [7]: not significantly altered; also recorded: not significantly changed
- average liver atRA concentration [8, 19]: 5.4 ± 1.9 pmol/g
- reduction in average liver atRA concentration versus vehicle [8, 19]: 32% and 32 ± 3%
- decrease in liver atRA ([8]; abstract, dosing not specified): 50%
- time of first significant reduction of liver atRA ([8]; after the first dose, p < 0.01): 0.5 h
- decrease in hepatic atRA concentration ([8]; single dose): 42%
- time of return of liver atRA to baseline ([8]; single dose): 12 h
- liver atRA concentration ([8]; single dose, by 4 hours after dosing): 58 % of control
- hepatic atRA concentration on return ([8]; single dose, within 24 hours): 100%
- average testicular atRA concentration over the 24 hours dosing interval [9, 19]: 1.5 ± 0.3 pmol/g
- testicular atRA concentration, average for the dosing interval [9, 19]: 33 % of control and 33 ± 5 % of control
- decrease in testicular atRA ([9]; abstract, dosing not specified): over 90%
- time of first significant reduction of testis atRA ([9]; after the first dose, p < 0.01): 0.5 h
- observed decrease in testis atRA concentrations ([9]; following WIN 18,446 dosing (compared with single dose prediction)): 67%
- testis atRA concentration ([9]; 24 hours after dosing): 23 % of control
- testis atRA concentration ([9]; by 4 hours): < 10 % of control
- testicular atRA concentration ([9]; time 0 hr before the 8th dose): 60 % of control
- average serum atRA concentration [10, 19]: 1.3 ± 0.7 pmol/g
- time of first significant decrease of serum atRA ([10]; after the first dose, p < 0.05): 2 h
- time of return of serum atRA to baseline ([10]; single dose): 24 h
- serum atRA concentration ([10]; single dose, by 4 hours): < 20 % of control
- KI (time dependent inhibition) [11]: 420 ± 190 nM
- fu in mouse serum [12]: > 0.99
- inhibition of atRA formation in human testis [13]: more than 95%

Structure (SMILES): CC1=C(/C=C/C(C)=C/C=C/C(C)=C/C=O)C(C)(C)CCC1 [at-retinal, all-trans retinal]
- Km [14]: 0.285 µM

Structure (SMILES): CC1=C(/C=C/C(C)=C/C=C/C(C)=C/C(=O)O)C(C)(C)CCC1 [atRA, all-trans retinoic acid]
- half-life ([15]; liver): < 30 min
- half-life ([15]; serum): 30 ± 6 min
- half-life ([15]; testis): 78 ± 6 min

Structure (SMILES): NNc1nncc2ccccc12 [hydralazine]
- inhibition of atRA formation ([4]; hydralazine 1 mM, 45 min preincubation, liver S10, 1000 nM at-retinal): approximately 50%
- KI [16]: 83000 ± 27000 nM
- kinact [16]: 3.8 ± 0.4 hr-^1

Structure (SMILES): Cc1ncc(CO)c(C=O)c1O [pyridoxal]
- inhibition of atRA formation [17]: approximately 5%
